An excerpt weighted towards active compounds, which were near 6.4% of everything screened.
Fibroblast inh – blocks proliferation of human lung fibroblasts | LL 47 human lung fibroblast viability, ATP luminescence; active compounds read low | viability, % at 10 µM | 85,000 compounds, 1.1% hits;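 active means viability at or below 50% in the single dose screen; inactive means viability above 50%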;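 further: compound exposure lasted 72 h before the ATP readout; 100% = median luminescence of untreated cell-only wells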
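material = human LL 47 lung fibroblast cells | dosing = compounds added from tenfold dosing solution, 0.1% DMSO final | timing = overnight cell rest, 72 h compound treatment at 37 °C | measured by = CellTiter-Glo luminescence measuring cellular ATP | evaluation = % viability versus median cells-only luminescence | control set = cell-only wells, no compound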
H69AR growth 86K – blocks growth of human H69AR lung tumor cells | H69AR lung tumor viability, ATP luminescence, 72 h; active compounds read low | viability, % at 10 µM | 85,000 compounds, 6% hits | AID 598;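 active means viability at or below 40%; inactive means viability above 40%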;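 further: multidrug resistant small cell line overexpressing MRP-1 efflux transporter; 100% = mean luminescence of untreated control wells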
E coli WT exp – growth inhibitors of E. coli BW25113 wild type. OD600 absorbance. growth inhibition, % at 100 µM. 98,000 compounds, 0.15% hits;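 active means growth inhibition above about 50% at one test dose, limit read from the data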;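 further: growth measured after 20 h incubation at 37 °C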
Jurkat tox 60K – reduces viability or proliferation of Jurkat cells; 56,000 compounds, 1.2% hits; Jurkat E6.1 viability, ATP luminescence, 48 h; inhibition, % at 4 µM;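 active means inhibition above the mean inhibition of all tested compounds plus 3 SD, cut at about 28% in these data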
HUVEC inhibit – human endothelial cell proliferation inhibition | HUVEC proliferation, CellTiter-Glo luminescence, 72 h; active compounds read low | viability, % at 10 µM (by protocol) | 86,000 compounds, 1.1% hits | AID 648;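 active means viability at or below 30%; inactive means viability above 30%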;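 further: 100% = median luminescence of DMSO-only cell control wells on each plate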
tolC growth inh – blocks growth of E. coli BW25113 tolC mutant | OD615 | growth inhibition, % at 10 µM (by protocol) | 65,000 compounds, 2.2% hits | AID 573;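 active means growth inhibition at or above a cutoff equal to the mean over every tested compound plus 3 SD, cut at about 60% in these data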;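 further: growth measured after 20 h incubation at 37 °C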
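test system = E. coli BW25113 ΔtolC::kan bacteria | medium = LB with kanamycin 50 µg/mL | signal = OD at 615 nm | schedule = 37 °C, 20 h exposure | evaluation = % inhibition of E. coli growth | compound dosing = one dose of 10 µM final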
Starred values were filed as active, the others as inactive; / = not tested or not shown.

SMILES	Fibroblast inh	H69AR growth 86K	E coli WT exp	Jurkat tox 60K	HUVEC inhibit	tolC growth inh
COc1ccc2[nH]c(C)c(CCN(Cc3cccs3)C(=S)Nc3ccc(F)cc3)c2c1	100	37*	-13	/	88	/
CC(=O)Oc1cc2c(C(=O)NCCCN3CCOCC3)c(C)oc2c2ccccc12	4.3*	45	1	6	4.5*	2
O=c1oc(/C=C/c2ccco2)nc2sc3c(c12)CCC3	105	80	-9	/	89	/
O=C(Nc1ccc(Cl)cc1)N1CCC(c2nc(-c3ccc(F)cc3)no2)CC1	93	96	-1	3	75	72*
Clc1ccc(Cn2ncc3c(NCc4ccco4)ncnc32)c(Cl)c1	/	26*	2	82*	51	68*
COc1ccc(C2C(C(=O)Nc3ccc4c(c3)OCCO4)c3ccccc3C(=O)N2C)cc1 (configuration not stated)	93	107	1	/	105	/
Cc1cnc(C(=O)NCCc2ccc(S(=O)(=O)NC(=O)NC3CCCCC3)cc2)cn1	95	99	/	/	100	18
O=c1c2ccccc2c(C=NCCc2ccccc2)c(O)n1Cc1ccccc1	104	78	-18	/	100	/
CN(CCO)c1cc(Sc2nc3ccccc3s2)c2nonc2c1[N+](=O)[O-]	30*	4.3*	4	/	75	/
CCOc1ccc(C2C(C#N)=C(N)SC(N)=C2C#N)c(OCC)c1	/	/	-8	2	/	10
Cc1cc(-c2cc(-c3ccc(Cl)cc3)nc(N)c2C#N)co1	99	43	-3	/	69	9
CCOC(=O)c1ccc(N/C=C/C(=O)c2ccco2)cc1	107	17*	-30	/	95	/
CCCSc1nnc(NC(=O)Nc2ccc(F)cc2)s1	47*	11*	7	/	47	4
CCn1cc(C(=O)O)c(=O)c2cnc(N3CCN(C(=O)Nc4ccccc4)CC3)nc21	96	93	/	-2	96	100*
CCCCNC(=O)C1CCN(c2nc(OC)nc(OC)n2)CC1	102	88	/	/	106	/
CC(C)c1ccc2oc(=O)cc(CN3CCN(c4ccc(F)cc4)CC3)c2c1	92	69	-15	3	70	37
CC(=O)c1cccc(NC(=O)CSc2nnc(-c3ccc(S(=O)(=O)N4CCCC4)cc3)o2)c1	99	88	-2	2	107	3
O=C(Nc1cccc(-c2nc3ncccc3o2)c1)c1cc2ccccc2o1	108	16*	-11	-3	49	11
Cc1ccc(S(=O)(=O)NC2=NCCC2)cc1	102	89	4	-1	101	-10
O=c1[nH]c2cc3c(cc2cc1C(c1nnnn1Cc1ccccc1)N1CCCc2ccccc21)OCO3 (configuration not stated)	80	21*	-14	-2	53	-9
CCOc1ccc(NC(=O)c2cc3n(n2)C(C(F)(F)F)CC(c2ccco2)N3)cc1 (configuration not stated)	37*	63	-8	3	97	9
O=c1c(/C=N/O)c(Nc2ccccc2)nc2ccccn12	99	61	-4	6	88	12
CC1CCc2nc(NC(=O)CSc3nc4ccccc4o3)sc2C1 (configuration not stated)	88	31*	6	7	63	32
O=c1cc(CN2CCN(c3ccccc3)CC2)c2cc(O)c(-c3ccccc3)cc2o1	48*	5.0*	0	5	35	-5
Cc1cc2nnc(SCC(=O)NCc3cccs3)n2c2ccccc12	58	24*	13	/	55	/
SMILES	Fibroblast inh	H69AR growth 86K	E coli WT exp	Jurkat tox 60K	HUVEC inhibit	tolC growth inh
Cc1c(-c2ccccc2)sc(N)c1C(=O)N1CCOCC1	103	102	6	2	103	-15
c1ccc2[nH]c(CSc3ncnc4c3oc3ccccc34)nc2c1	90	58	-7	8	88	54
O=C(Nc1cccc(-c2cnc3ccccc3n2)c1)c1ccccc1	/	/	0	/	/	/
O=C(Nc1nc(-c2cccs2)cs1)c1ccc(Cl)cc1	105	82	-12	/	108	/
O=S(=O)(Nc1ccc(S(=O)(=O)N2CCCCCC2)cc1)c1cccs1	101	75	-3	/	93	/
Clc1ccccc1-c1nnc2sc(-c3ccc4c(c3)OCO4)nn12	92	23*	24	2	50	-7

Source: PubChem
